# According to article PMC5814546 (Clinical Pharmacokinetics, 2017):
# Where two headings read alike, the source gives them in different places.
# Key:
# [1] = Urine drug recovery, renal clearance and estimate of oral bioavailability; format: in vivo, human; details: Cohort D, 24-h urine; for CL renal: both, human, urine and plasma, oral, 265 mg, CLr, mean ± SD
# Summary of the method: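 Cohort D: 265 mg immediate-release tablet in the fed state (meal 30 min pre-dose), once on day 1, twice daily days 2–6, once on day 7. Urine was collected over 24 h on days 1 and 7 and assayed by LC-MS (LLOQ 30 ng/mL ALZ-801, 100 ng/mL tramiprosate). Renal clearance was calculated as Ae divided by plasma AUC24.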
# [2] = Single-dose ALZ-801 immediate-release tablet PK and food effect study; format: in vivo, human; details: plasma; for Cmax: C max
# [3] = Bridging clinical dose analysis and projection of brain drug exposure; set-up: species or system human; details: for projected plasma tramiprosate AUC12: oral ALZ-801 265 mg twice daily, steady state
# Summary of the method: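 Projected from human plasma tramiprosate AUC after oral tablet: linear regression of steady-state dose vs AUC for 205 and 342 mg fed, with accumulation factor from Study 2 day 7/day 1 and modelled Study 3 data. Benchmark was the plasma AUC12 of the earlier 150 mg twice-daily tramiprosate trial. Brain exposure scaled by rodent brain/plasma ratio (14C-tramiprosate, single and steady-state).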
# [4] = Phase I single ascending dose study of ALZ-801 loose-filled capsule; format: in vivo, human; details: both, human, plasma, oral, 100 mg, Plasma tramiprosate t ½, mean ± SD
# Summary of the method: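 Single fasted oral loose-filled capsules; 172 mg in 36 healthy subjects over 50 y (parallel, randomized 1:1:1), 300 mg in 15 subjects over 50 y. Plasma sampled over 48 h into K3 EDTA on ice, spun 2000g 10 min 4 °C, stored at or below −20 °C. LC-MS assay; non-compartmental analysis; Tmax as median (range).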
# [5] = system: brain amyloid plaque load; details: chronic oral treatment, TgCRND8 mice; cited from earlier work
# [6] = molecular target: T1, organic anion transporter (OAT) 1 (Homo sapiens, UniProt Q4U2R8); assay: Effect on renal transporters; format: in vitro ADME; details: concentrations up to 100 mM; data on file
# T1 sequence (Q4U2R8 1-563): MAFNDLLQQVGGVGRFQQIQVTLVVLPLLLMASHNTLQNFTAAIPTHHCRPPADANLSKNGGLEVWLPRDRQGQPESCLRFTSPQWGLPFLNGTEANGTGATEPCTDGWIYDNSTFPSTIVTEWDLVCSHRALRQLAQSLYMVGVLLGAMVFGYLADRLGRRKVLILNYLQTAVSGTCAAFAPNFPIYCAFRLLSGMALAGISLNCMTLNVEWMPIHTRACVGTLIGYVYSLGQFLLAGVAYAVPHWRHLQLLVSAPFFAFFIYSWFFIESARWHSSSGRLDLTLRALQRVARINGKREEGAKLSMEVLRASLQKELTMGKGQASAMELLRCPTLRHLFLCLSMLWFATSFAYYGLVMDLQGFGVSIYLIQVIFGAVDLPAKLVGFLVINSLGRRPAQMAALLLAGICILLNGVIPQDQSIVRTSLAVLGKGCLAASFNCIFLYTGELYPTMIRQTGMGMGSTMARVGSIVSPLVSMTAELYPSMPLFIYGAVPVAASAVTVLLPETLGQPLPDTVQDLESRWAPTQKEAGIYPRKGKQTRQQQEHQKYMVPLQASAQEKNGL
# [7] = Phase I multiple ascending dose study of ALZ-801 capsule and tablet; format: in vivo, human; details: plasma; for AUC / Cmax / Tmax / half-life: both, human, oral, 265 mg, mean ± SD; for Cmax: C max; for Tmax: T max; for half-life: t ½
# [8] = cited from earlier work; for ADAS-cog difference compared with placebo: oral tramiprosate
# [9] = 205 mg ALZ-801 tablets fed (Regimen C) vs fasted
# [10] = Day 1, fed, ALZ-801 tablet 265 mg (Cohort D)
# [11] = Day 7, fed, ALZ-801 tablet 265 mg twice daily (Cohort D)
# [12] = day 7 vs day 1, 171 and 256.5 mg capsules, fasted
smiles,measurement,setting,value
"NCCCS(=O)(=O)O [tramiprosate, 3-amino-1-propanesulfonic acid]",Mean Ae,"[1]; Day 1, ALZ-801 tablet 265 mg",44.0 mg
same,Mean Ae,"[1]; Day 7, ALZ-801 tablet 265 mg",58.4 mg
same,CL renal,"[1]; Day 1, ALZ-801 tablet 265 mg",201 ± 48.2 mL/min
same,CL renal,"[1]; Day 7, ALZ-801 tablet 265 mg",194 ± 85.1 mL/min
same,half-life,"[2]; human, oral, 171 mg",12.9 h
same,Tmax,"[2]; human, oral, 205 mg",1.5 h
same,half-life,"[2]; human, oral, 205 mg",16.5 h
same,AUC(0-t),"[2]; human, oral, 205 mg, AUCt, 205 mg ALZ-801 tablets, fed (Regimen C)",2.99 µg·h/mL
same,Cmax,"[2]; human, oral, 205 mg, 205 mg ALZ-801 tablets, fed (Regimen C)",0.638 µg/mL
same,Cmax,"[2]; human, oral, 342 mg, 342 mg ALZ-801 tablets, fed (Regimen D)",0.978 µg/mL
same,delay of T max with food,[2]; [9],approximately 30 min
same,reduced C max with food,[2]; [9],17%
same,fold increase in C max for 1.7-fold increase in dose,"[2]; 342 mg (Regimen D) vs 205 mg ALZ-801 tablets, fed",1.5 fold
same,interindividual variability for exposure,"[2]; ALZ-801 tablet, fed and fasted states",20–35%
same,projected plasma tramiprosate AUC12,[3]; fasted,approximately 4844 ng/mL h
same,projected plasma tramiprosate AUC12,[3]; fasted and fed combined,~4.502 µg·h/mL
same,projected plasma tramiprosate AUC12,[3]; fed,~4.36 µg·h/mL
same,"Projected brain average concentration (C ss,av)","[3]; projected steady state, ALZ-801 tablet 265 mg twice daily, humans, 14C method",approximately 550 nM
same,"brain:plasma ratio (brain penetration), steady state","[3]; rodent, 14C method, projected after steady-state dosing",~ 40%
same,half-life,[4]; after tramiprosate LF capsule 100 mg,5.9 ± 5.22 h
same,half-life,[4]; after tramiprosate MR tablet 100 mg,4.99 ± 2.66 h
same,reduction in brain amyloid plaque load,[5],~ 30%
same,effect on renal transporter,[6],no effect
same,AUC,"[7]; AUC12, plasma, Day 1, fed, ALZ-801 tablet 265 mg (Cohort D)",3.3 ± 0.608 µg·h/mL
same,AUC,"[7]; AUC12, plasma, Day 7, fed, ALZ-801 tablet 265 mg twice daily (Cohort D)",4.1 ± 0.687 µg·h/mL
same,AUC,"[7]; AUC24, plasma, Day 1, fed, ALZ-801 tablet 265 mg (Cohort D)",3.65 ± 0.67 µg·h/mL
same,AUC,"[7]; AUC24, plasma, Day 7, fed, ALZ-801 tablet 265 mg twice daily (Cohort D)",5.02 ± 0.859 µg·h/mL
same,Cmax,[7]; [10],0.759 ± 0.163 µg/mL
same,Cmax,[7]; [11],0.865 ± 0.172 µg/mL
same,Tmax,[7]; [10],3.56 ± 0.88 h
same,Tmax,[7]; [11],2.9 ± 0.603 h
same,half-life,[7]; [10],8.94 ± 1.35 h
same,half-life,[7]; [11],36.1 ± 4.15 h
same,lower C max in fed than fasted state,"[7]; 256.5 mg ALZ-801 capsules, day 1",approximately 13%
same,accumulation ratio AUC12,[7]; [12],1.3
same,accumulation ratio C max,[7]; [12],1.2
same,lower C max for 265 mg tablet than 256.5 mg capsule,"[7]; fed state, day 1",approximately 12%
same,lower C max for 265 mg tablets than 256.5 mg capsules,"[7]; fed, day 7",11%
same,lower C max in fed than fasted state,"[7]; repeated 256.5 mg ALZ-801 capsules, day 7",~18%
same,ADAS-cog difference compared with placebo,[8]; APOE4 carriers,2 point
same,ADAS-cog difference compared with placebo,[8]; APOE4 homozygous (APOE4/4) patients,4 point
same,CSF drug levels,[8]; oral tramiprosate 150 mg twice daily for 78 weeks,60 nM
same,mean plasma exposure AUC12,"[8]; tramiprosate 150 mg twice daily, 78 weeks, phase III",4.429 µg·h/mL
